According to publication PMC2780016 (Journal of medicinal chemistry, 2009):
“Also recorded” adds a separate entry of the source.

Assays:
Format in all cases: biochemical
[1] = molecular target: T1, human liver CE, hCE1 (CES1) (Homo sapiens, UniProt P23141); test: Inhibition of hCE1 hydrolysis of 3; details: for Ki: read-out: hCE1 Ki ± SE, substrate 3 (o-nitrophenyl acetate); for inhibition of hCE1 (in words): substrate 3
T1 sequence (P23141 18-567): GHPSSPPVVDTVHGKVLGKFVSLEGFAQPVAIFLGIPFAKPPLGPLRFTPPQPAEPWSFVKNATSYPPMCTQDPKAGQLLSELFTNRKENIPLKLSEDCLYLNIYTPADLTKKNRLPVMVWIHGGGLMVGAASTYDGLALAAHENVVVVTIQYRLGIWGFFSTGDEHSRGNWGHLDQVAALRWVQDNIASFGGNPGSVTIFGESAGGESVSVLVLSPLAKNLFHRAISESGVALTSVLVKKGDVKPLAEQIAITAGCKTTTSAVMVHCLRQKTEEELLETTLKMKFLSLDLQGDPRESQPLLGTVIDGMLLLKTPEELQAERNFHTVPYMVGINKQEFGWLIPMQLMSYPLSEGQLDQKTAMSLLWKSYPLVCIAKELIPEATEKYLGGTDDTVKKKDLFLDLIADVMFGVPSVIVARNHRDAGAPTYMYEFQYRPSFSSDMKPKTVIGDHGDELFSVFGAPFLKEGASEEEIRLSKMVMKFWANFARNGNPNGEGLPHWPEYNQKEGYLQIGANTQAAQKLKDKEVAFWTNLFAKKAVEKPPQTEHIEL

[2] = molecular target: T2, human intestinal CE (hiCE, CES2) (Homo sapiens, UniProt O00748)
T2 sequence (O00748 27-559): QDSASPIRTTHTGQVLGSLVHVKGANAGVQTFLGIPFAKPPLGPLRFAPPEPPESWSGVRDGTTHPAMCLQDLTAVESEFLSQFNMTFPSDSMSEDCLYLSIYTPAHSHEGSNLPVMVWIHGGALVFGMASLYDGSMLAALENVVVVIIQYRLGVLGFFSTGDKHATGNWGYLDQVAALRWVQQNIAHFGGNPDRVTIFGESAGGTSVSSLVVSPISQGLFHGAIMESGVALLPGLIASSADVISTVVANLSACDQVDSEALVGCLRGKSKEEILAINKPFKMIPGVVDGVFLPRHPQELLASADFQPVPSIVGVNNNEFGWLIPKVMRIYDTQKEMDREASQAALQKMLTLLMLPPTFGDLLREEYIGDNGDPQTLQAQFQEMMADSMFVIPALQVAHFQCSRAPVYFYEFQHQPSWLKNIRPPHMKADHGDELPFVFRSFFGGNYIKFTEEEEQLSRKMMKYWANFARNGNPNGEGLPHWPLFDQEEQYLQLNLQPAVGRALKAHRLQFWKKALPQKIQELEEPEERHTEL

[3] = molecular target: T3, hiCE (Homo sapiens, UniProt O00748); test: Inhibition of the metabolism of heroin and cocaine; details: data not shown; Hatfield et al, manuscript in preparation
T3 sequence (O00748 27-559): T2 sequence (O00748 27-559)

[4] = molecular target: hAChE (Homo sapiens, UniProt P22303); test: Inhibition of acetylcholinesterase, acetylthiocholine substrate; details: data not shown
Chain of hAChE (P22303 32-614): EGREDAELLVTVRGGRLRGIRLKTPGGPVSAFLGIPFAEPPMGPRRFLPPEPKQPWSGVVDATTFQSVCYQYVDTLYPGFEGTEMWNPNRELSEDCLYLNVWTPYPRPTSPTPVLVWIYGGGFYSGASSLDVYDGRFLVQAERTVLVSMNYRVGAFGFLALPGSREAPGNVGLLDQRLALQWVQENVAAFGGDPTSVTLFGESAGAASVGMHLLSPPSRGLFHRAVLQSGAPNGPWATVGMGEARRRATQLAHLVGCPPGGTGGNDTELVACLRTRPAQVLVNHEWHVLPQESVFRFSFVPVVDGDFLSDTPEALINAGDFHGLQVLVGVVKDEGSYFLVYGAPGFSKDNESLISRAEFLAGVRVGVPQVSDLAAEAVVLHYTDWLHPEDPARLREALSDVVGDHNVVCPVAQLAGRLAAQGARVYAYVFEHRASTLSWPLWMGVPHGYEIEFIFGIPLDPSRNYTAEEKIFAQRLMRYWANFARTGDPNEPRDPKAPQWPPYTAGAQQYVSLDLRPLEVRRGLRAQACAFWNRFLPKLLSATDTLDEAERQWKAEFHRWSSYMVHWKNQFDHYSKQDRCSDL
In short: (§1)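 Purified human AChE and BChE were obtained commercially. Test compounds were dissolved in DMSO (stock typically 10mM) immediately before analysis. Inhibition was measured by the previously reported method, with acetylthiocholine as substrate for hAChE and butyrylthiocholine for hBChE.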

[5] = molecular target: hBChE (Homo sapiens, UniProt P06276); test: Inhibition of butyrylcholinesterase, butyrylthiocholine substrate; details: data not shown
Chain of hBChE (P06276 29-602): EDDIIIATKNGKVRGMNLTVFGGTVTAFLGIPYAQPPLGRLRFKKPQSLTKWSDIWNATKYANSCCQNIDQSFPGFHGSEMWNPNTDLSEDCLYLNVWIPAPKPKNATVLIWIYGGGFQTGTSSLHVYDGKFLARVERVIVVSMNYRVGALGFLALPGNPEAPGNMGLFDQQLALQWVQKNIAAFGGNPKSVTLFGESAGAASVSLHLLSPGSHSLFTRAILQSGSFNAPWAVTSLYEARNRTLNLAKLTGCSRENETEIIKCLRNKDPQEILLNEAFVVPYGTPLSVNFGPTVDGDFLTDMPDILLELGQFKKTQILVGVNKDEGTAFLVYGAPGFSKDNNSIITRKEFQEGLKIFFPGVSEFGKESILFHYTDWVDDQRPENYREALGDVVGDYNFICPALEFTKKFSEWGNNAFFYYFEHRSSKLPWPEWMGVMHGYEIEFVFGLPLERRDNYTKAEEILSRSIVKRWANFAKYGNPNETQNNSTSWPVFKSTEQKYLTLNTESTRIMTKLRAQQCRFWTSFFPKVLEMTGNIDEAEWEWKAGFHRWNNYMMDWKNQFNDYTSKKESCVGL
In short: as §1

Row | Molecule | inhibition of hCE1 (in words) [1] | inhibition of hAChE (in words) [4] | inhibition of hBChE (in words) [5] | inhibition of hiCE (in words) ([2]; substrate 3) | further results
1 | 4,6-dimethyl-N1,N3- diphenylbenzene-1,3- disulfonamide [compound 4] |  |  |  |  | Ki [1]: > 100 µM
2 | O=S(=O)(Nc1ccc(NS(=O)(=O)c2ccc(Cl)cc2)cc1)c1ccc(Cl)cc1 [compound 11, N,N'-(1,4-phenylene)bis(4-chlorobenzenesulfonamide)] | weak activity |  |  |  | fold more potent against hiCE than hCE1 ([2]; ratio of Ki values hCE1 vs hiCE, substrate 3): over 250 fold
3 | O=S(=O)(Nc1ccc(NS(=O)(=O)c2cccc(Br)c2)cc1)c1cccc(Br)c1 [compound 18, N,N'-(1,4-phenylene)bis(3-bromobenzenesulfonamide)] |  |  |  |  | inhibition of the metabolism of heroin and cocaine (in words) [3]: can also inhibit the metabolism of heroin and cocaine
4 | O=S(=O)(Nc1ccc(NS(=O)(=O)c2cc(Cl)c(Cl)cc2Cl)cc1)c1cc(Cl)c(Cl)cc1Cl [compound 28, N,N'-(1,4-phenylene)bis(2,4,5-trichlorobenzenesulfonamide)] | inactive | inactive | inactive | did not inhibit the enzyme; also recorded: loss of biological activity; also recorded: do not inhibit hiCE; also recorded: inactive | 
5 | O=C(O)c1ccc(S(=O)(=O)Nc2ccc(NS(=O)(=O)c3ccc(F)cc3)cc2)cc1 [compound 39, 4-(N-(4-(4-fluorophenylsulfonamido)phenyl)sulfamoyl) benzoic acid] | inactive | inactive | inactive | did not inhibit the enzyme; also recorded: do not inhibit hiCE; also recorded: inactive | 
6 | CNC(=O)c1ccc(S(=O)(=O)Nc2ccc(NS(=O)(=O)c3ccc(F)cc3)cc2)cc1 [compound 41, 4-(N-(4-(4-fluorophenylsulfonamido)phenyl)sulfamoyl)-N-methyl benzamide] | inactive | inactive | inactive | did not inhibit the enzyme; also recorded: do not inhibit hiCE; also recorded: inactive | 
7 | O=S(=O)(Nc1c(F)c(F)c(NS(=O)(=O)c2ccc(Br)cc2)c(F)c1F)c1ccc(Br)cc1 [compound 54, N,N'-(2,3,5,6-tetrafluoro-1,4-phenylene) bis(4-bromobenzenesulfonamide)] |  |  |  |  | inhibition of the metabolism of heroin and cocaine (in words) [3]: can also inhibit the metabolism of heroin and cocaine
8 | O=S(=O)(Nc1ccc2c(c1)Cc1cc(NS(=O)(=O)c3ccccc3)ccc1-2)c1ccccc1 [compound 56] |  |  |  |  | fold more potent at inhibiting hiCE than compound 8 ([2]; comparison of inhibition constants of 8 and 56): ~11 fold
9 | N,N'-(1,4-phenylene)bis(4-fluoro-2-methyl benzene sulfonamide) [compound 36] |  |  |  |  | Ki [1]: > 100 µM; Ki ([2]; read-out: hiCE Ki ± SE, substrate 3 (o-nitrophenyl acetate)): 0.273 ± 0.033 µM
